For data set [1], the target named is T1, CD137 (Homo sapiens, UniProt Q07011+Q96NY8). As to conditions: cited from earlier work.
Data set [2] relates to human PBMCs cocultured with HT1376. Briefly: PBMC/HT1376 coculture cytokine secretion assay. As to conditions: anti-CD3 stimulated PBMCs with HT1376. Format: cell-based. The essentials: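 Frozen healthy-donor human PBMCs were thawed, washed in PBS with benzonase and resuspended in RPMI with 10% heat-inactivated FBS, HEPES and glutamine. PBMCs (1 × 10^6/mL) were plated with tumor cells (1 × 10^5/mL) at 10:1, stimulated with soluble anti-CD3 OKT3 (100 ng/mL), and given diluted test compound. Incubation was 2 days at 37 °C, 5% CO2. Supernatant IFNγ and IL-2 were measured by Luminex; four-parameter fit, n = 3.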

Data set [3] concerns the target T1, CD137. Briefly: tumor cell/CD137 reporter coculture assay with other tumor cell lines. Format: cell-based. The method, boiled down:
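A Jurkat reporter line expressing human CD137 and a CD137-responsive luciferase element was cocultured with 10,000 cells of the indicated tumor line, with or without test compound, for 6 h at 37 °C, 5% CO2. Bio-Glo luciferase reagent was then added and luminescence read. Fold induction was calculated as RLU over background wells without test article.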

Data set [4] is described as follows: Pharmacokinetics in Sprague-Dawley rats. The settings on record: rat, in vivo, iv, 2 mg/kg.
Data set [5] concerns the target T1, CD137. Nature of the data set: HT1376/CD137 reporter coculture assay. Format: cell-based.
The mark [6] stands for this setting: 1:2 (BCY10918) vs 1:1 (BCY10572).

T1 sequence (Q07011 24-255): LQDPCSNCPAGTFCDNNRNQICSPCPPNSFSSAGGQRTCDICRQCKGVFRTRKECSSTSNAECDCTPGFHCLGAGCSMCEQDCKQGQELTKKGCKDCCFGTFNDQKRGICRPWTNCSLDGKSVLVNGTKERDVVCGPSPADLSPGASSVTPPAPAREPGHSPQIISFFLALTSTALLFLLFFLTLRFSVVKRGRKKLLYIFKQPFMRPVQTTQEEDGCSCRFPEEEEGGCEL
T1 sequence (Q96NY8 32-510): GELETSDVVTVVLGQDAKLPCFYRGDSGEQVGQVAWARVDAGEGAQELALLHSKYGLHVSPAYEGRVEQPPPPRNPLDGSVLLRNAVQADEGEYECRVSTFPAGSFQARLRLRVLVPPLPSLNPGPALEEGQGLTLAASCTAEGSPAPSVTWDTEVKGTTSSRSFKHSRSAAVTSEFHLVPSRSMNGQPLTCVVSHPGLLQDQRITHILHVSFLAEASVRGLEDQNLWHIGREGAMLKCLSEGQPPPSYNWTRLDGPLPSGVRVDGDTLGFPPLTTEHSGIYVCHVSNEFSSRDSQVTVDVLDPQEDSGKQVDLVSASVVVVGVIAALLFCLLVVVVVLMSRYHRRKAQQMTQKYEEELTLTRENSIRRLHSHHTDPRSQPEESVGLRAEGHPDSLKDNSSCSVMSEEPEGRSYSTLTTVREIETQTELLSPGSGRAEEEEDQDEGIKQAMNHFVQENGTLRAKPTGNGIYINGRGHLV

On to `CCCC[C@@H]1NC(=O)[C@H](Cc2ccc(O)cc2)NC(=O)[C@@H]2CCCN2C(=O)[C@H](CC(=O)O)NC(=O)[C@H](C)NC(=O)[C@H](Cc2ccccc2)NC(=O)[C@@H]2CSCCC(=O)N3CN(CN(C3)C(=O)CCSC[C@@H](C(=O)N[C@@H](CNC(=O)CCOCCOCCOCCOCCOCCOCCOCCOCCOCCOCCOCCOCCn3cc(CCC(=O)NCCC(=O)N(C)CC(=O)N(C)CC(=O)N(C)CC(=O)N(C)CC(=O)N(C)CC(=O)N(C)CC(=O)N(C)CC(=O)N(C)CC(=O)N(C)CC(=O)N(C)CC(=O)N[C@H]4CSCCC(=O)N5CN6CN(C5)C(=O)CCSC[C@H](NC(=O)[C@@H](CC(=O)O)NC(=O)[C@H](Cc5cccc7ccccc57)NC(=O)[C@@H]5CCCN5C4=O)C(=O)N[C@@H](CCSC)C(=O)N[C@@H](CCCCNC(=N)N)C(=O)N[C@@H](CC(=O)O)C(=O)N[C@@H](Cc4c[nH]c5ccccc45)C(=O)N[C@@H](CO)C(=O)N[C@@H]([C@@H](C)O)C(=O)N4CCC[C@H]4C(=O)N4C[C@H](O)C[C@H]4C(=O)N[C@@H](Cc4c[nH]c5ccccc45)C(=O)N[C@H](C(N)=O)CSCCC6=O)nn3)C(N)=O)NC1=O)C(=O)CCSC[C@H](NC(=O)[C@H](C)NC(C)=O)C(=O)N[C@@H]([C@@H](C)CC)C(=O)N[C@@H](CCC(=O)O)C(=O)N[C@@H](CCC(=O)O)C(=O)NCC(=O)N[C@@H](CCC(N)=O)C(=O)N[C@@H](Cc1ccc(O)cc1)C(=O)N2` [BCY8854], for which, in data set [1], the “CD137 agonism in coculture with Nectin-4 null PC3” value is “not with a Nectin-4 null PC3 cell line”. The “CD137 agonism in coculture with HT1376 and NCI-H292” value in data set [1] (tumor lines endogenously expressing Nectin-4) was “CD137 agonism was also observed”. Also, in data set [2], the “secretion of proinflammatory cytokines IFNγ and IL-2” value (shortened to “secretion”) is reported as “dose-dependent increase”. Moreover, in data set [3] (6 h treatment, Jurkat CD137 reporter), the “CD137 agonism in coculture with MC38-Nectin-4 or parental MC38” value was “dose-dependent agonism of CD137 was observed only in the presence of the Nectin-4-expressing MC38 clone”. The “concentration above which agonism is reduced (hook effect)” value in data set [3] (tumor cell/CD137 reporter coculture) is recorded as “above 300 nM”.
One may read the clearance as the volume of plasma or blood freed of the substance per unit of time. A high value points to a high capacity for elimination. Take `CCCC[C@@H]1NC(=O)[C@H](Cc2ccc(O)cc2)NC(=O)[C@@H]2CCCN2C(=O)[C@H](CC(=O)O)NC(=O)[C@H](C)NC(=O)[C@H](Cc2ccccc2)NC(=O)[C@@H]2CSCCC(=O)N3CN(CN(C3)C(=O)CCSC[C@@H](C(=O)N[C@@H](CNC(=O)CCOCCOCCOCCOCCOCCOCCOCCOCCOCCOCCOCCOCCn3cc(CCC(=O)NCCC(=O)N(C)CC(=O)N(C)CC(=O)N(C)CC(=O)N(C)CC(=O)N(C)CC(=O)N(C)CC(=O)N(C)CC(=O)N(C)CC(=O)N(C)CC(=O)N(C)CC(=O)N[C@H]4CSCCC(=O)N5CN6CN(C5)C(=O)CCSC[C@H](NC(=O)[C@@H](CC(=O)O)NC(=O)[C@H](Cc5cccc7ccccc57)NC(=O)[C@@H]5CCCN5C4=O)C(=O)N[C@@H](CCSC)C(=O)N[C@@H](CCCCNC(=N)N)C(=O)N[C@@H](CC(=O)O)C(=O)N[C@@H](Cc4c[nH]c5ccccc45)C(=O)N[C@@H](CO)C(=O)N[C@@H]([C@@H](C)O)C(=O)N4CCC[C@H]4C(=O)N4C[C@H](O)C[C@H]4C(=O)N[C@@H](Cc4c[nH]c5ccccc45)C(=O)N[C@H](C(N)=O)CSCCC6=O)nn3)C(N)=O)NC1=O)C(=O)CCSC[C@H](NC(C)=O)C(=O)N[C@@H](CC(C)(C)C)C(=O)N1CCC[C@H]1C(=O)N[C@@H](CCC(=O)O)C(=O)N[C@H](C)C(=O)N1CCC[C@H]1C(=O)N[C@@H](Cc1ccc(O)cc1)C(=O)N2` [BCY10000]: the clearance in data set [4] (CL (mL/min/kg), SD rats, 2 mg/kg IV bolus) was 19 mL/min/kg. Besides, in data set [5] (BCY10000 relative to BCY8854), the “improvement of Emax” value is given as 1.5 fold and the “improvement of in vitro potency (EC50)” value is on record as “fourfold”. Further, in data set [2], the “secretion” value is “dose-dependent increase”.
What is called half-life is the time needed for the level to fall by half in the phase considered. Take `CCCC[C@@H]1NC(=O)[C@H](Cc2ccc(O)cc2)NC(=O)[C@@H]2CCCN2C(=O)[C@H](CC(=O)O)NC(=O)[C@H](C)NC(=O)[C@H](Cc2ccccc2)NC(=O)[C@@H]2CSCCC(=O)N3CN(CN(C3)C(=O)CCSC[C@@H](C(=O)N[C@@H](C)C(N)=O)NC1=O)C(=O)CCSC[C@H](NC(C)=O)C(=O)N[C@@H](CC(C)(C)C)C(=O)N1CCC[C@H]1C(=O)N[C@@H](CCC(=O)O)C(=O)N[C@H](CCCCNC(=O)CCc1cn(CCOCCOCCOCCOCCOCCOCCOCCOCCOCCOCCNC(=O)c3cc(C(=O)NCCOCCOCCOCCOCCOCCOCCOCCOCCOCCOCCn4cc(CCC(=O)NCCCC[C@H]5NC(=O)[C@H](CCC(=O)O)NC(=O)[C@@H]6CCCN6C(=O)[C@H](CC(C)(C)C)NC(=O)[C@@H](NC(C)=O)CSCCC(=O)N6CN7CN(C6)C(=O)CCSC[C@H](NC(=O)[C@H](Cc6ccc(O)cc6)NC(=O)[C@@H]6CCCN6C5=O)C(=O)N[C@@H](Cc5ccccc5)C(=O)N[C@@H](C)C(=O)N[C@@H](CC(=O)O)C(=O)N5CCC[C@H]5C(=O)N[C@@H](Cc5ccc(O)cc5)C(=O)N[C@@H](CCCC)C(=O)N[C@H](C(=O)N[C@@H](C)C(N)=O)CSCCC7=O)nn4)cc(C(=O)NCCOCCOCCOCCOCCOCCOCCOCCOCCOCCOCCn4cc(CCC(=O)N[C@H]5CSCCC(=O)N6CN7CN(C6)C(=O)CCSC[C@H](NC(=O)[C@@H](CC(=O)O)NC(=O)[C@H](Cc6cccc8ccccc68)NC(=O)[C@@H]6CCCN6C5=O)C(=O)N[C@@H](CCSC)C(=O)N[C@@H](CCCCNC(=N)N)C(=O)N[C@@H](CC(=O)O)C(=O)N[C@@H](Cc5c[nH]c6ccccc56)C(=O)N[C@@H](CO)C(=O)N[C@@H]([C@@H](C)O)C(=O)N5CCC[C@H]5C(=O)N5C[C@H](O)C[C@H]5C(=O)N[C@@H](Cc5c[nH]c6ccccc56)C(=O)N[C@H](C(N)=O)CSCCC7=O)nn4)c3)nn1)C(=O)N1CCC[C@H]1C(=O)N[C@@H](Cc1ccc(O)cc1)C(=O)N2` [BCY10918]: the half-life in data set [4] is 1.8 h. Moreover, in data set [5] (setting [6]), the “improvement in EC50” value was 8.3 fold and the “improvement in Emax” value was found to be 2.0 fold.
Take `CCCC[C@@H]1NC(=O)[C@H](Cc2ccc(O)cc2)NC(=O)[C@@H]2CCCN2C(=O)[C@H](CC(=O)O)NC(=O)[C@H](C)NC(=O)[C@H](Cc2ccccc2)NC(=O)[C@@H]2CSCCC(=O)N3CN(CN(C3)C(=O)CCSC[C@@H](C(=O)N[C@@H](CNC(=O)CCc3cn(CCOCCOCCOCCN(CCOCCOCCOCCC(=O)N[C@H]4CSCCC(=O)N5CN6CN(C5)C(=O)CCSC[C@H](NC(=O)[C@@H](CC(=O)O)NC(=O)[C@H](Cc5cccc7ccccc57)NC(=O)[C@@H]5CCCN5C4=O)C(=O)N[C@@H](CCSC)C(=O)N[C@@H](CCCCNC(=N)N)C(=O)N[C@@H](CC(=O)O)C(=O)N[C@@H](Cc4c[nH]c5ccccc45)C(=O)N[C@@H](CO)C(=O)N[C@@H]([C@@H](C)O)C(=O)N4CCC[C@H]4C(=O)N4C[C@H](O)C[C@H]4C(=O)N[C@@H](Cc4c[nH]c5ccccc45)C(=O)N[C@H](C(N)=O)CSCCC6=O)CCOCCOCCOCCn4cc(CCC(=O)NC[C@H](NC(=O)[C@@H]5CSCCC(=O)N6CN7CN(C6)C(=O)CCSC[C@H](NC(=O)[C@H](Cc6ccc(O)cc6)NC(=O)[C@@H]6CCCN6C(=O)[C@@H](C)NC(=O)[C@H](CCC(=O)O)NC(=O)[C@@H]6CCCN6C(=O)[C@H](CC(C)(C)C)NC(=O)[C@@H](NC(C)=O)CSCCC7=O)C(=O)N[C@@H](Cc6ccccc6)C(=O)N[C@@H](C)C(=O)N[C@@H](CC(=O)O)C(=O)N6CCC[C@H]6C(=O)N[C@@H](Cc6ccc(O)cc6)C(=O)N[C@@H](CCCC)C(=O)N5)C(N)=O)nn4)nn3)C(N)=O)NC1=O)C(=O)CCSC[C@H](NC(C)=O)C(=O)N[C@@H](CC(C)(C)C)C(=O)N1CCC[C@H]1C(=O)N[C@@H](CCC(=O)O)C(=O)N[C@H](C)C(=O)N1CCC[C@H]1C(=O)N[C@@H](Cc1ccc(O)cc1)C(=O)N2` [BCY11385]: the “secretion” value in data set [2] was “dose-dependent increase”.
Same read-out and setting: as for `CCCC[C@@H]1NC(=O)[C@H](Cc2ccc(O)cc2)NC(=O)[C@@H]2CCCN2C(=O)[C@H](CC(=O)O)NC(=O)[C@H](C)NC(=O)[C@H](Cc2ccccc2)NC(=O)[C@@H]2CSCCC(=O)N3CN(CN(C3)C(=O)CCSC[C@@H](C(=O)N[C@@H](C)C(N)=O)NC1=O)C(=O)CCSC[C@H](NC(C)=O)C(=O)N[C@@H](CC(C)(C)C)C(=O)N1CCC[C@H]1C(=O)N[C@@H](CCC(=O)O)C(=O)N[C@H](CCCCNC(=O)CCc1cn(CCOCCOCCOCCN(CCOCCOCCOCCC(=O)N[C@H]3CSCCC(=O)N4CN5CN(C4)C(=O)CCSC[C@H](NC(=O)[C@@H](CC(=O)O)NC(=O)[C@H](Cc4cccc6ccccc46)NC(=O)[C@@H]4CCCN4C3=O)C(=O)N[C@@H](CCSC)C(=O)N[C@@H](CCCCNC(=N)N)C(=O)N[C@@H](CC(=O)O)C(=O)N[C@H](Cc3c[nH]c4ccccc34)C(=O)N[C@@H](CO)C(=O)N[C@@H]([C@@H](C)O)C(=O)N3CCC[C@H]3C(=O)N3C[C@H](O)C[C@H]3C(=O)N[C@H](Cc3c[nH]c4ccccc34)C(=O)N[C@H](C(N)=O)CSCCC5=O)CCOCCOCCOCCn3cc(CCC(=O)NCCCC[C@H]4NC(=O)[C@H](CCC(=O)O)NC(=O)[C@@H]5CCCN5C(=O)[C@H](CC(C)(C)C)NC(=O)[C@@H](NC(C)=O)CSCCC(=O)N5CN6CN(C5)C(=O)CCSC[C@H](NC(=O)[C@H](Cc5ccc(O)cc5)NC(=O)[C@@H]5CCCN5C4=O)C(=O)N[C@@H](Cc4ccccc4)C(=O)N[C@@H](C)C(=O)N[C@@H](CC(=O)O)C(=O)N4CCC[C@H]4C(=O)N[C@@H](Cc4ccc(O)cc4)C(=O)N[C@@H](CCCC)C(=O)N[C@H](C(=O)N[C@@H](C)C(N)=O)CSCCC6=O)nn3)nn1)C(=O)N1CCC[C@H]1C(=O)N[C@@H](Cc1ccc(O)cc1)C(=O)N2` [BCY13144], the entry is “No IL-2 or IFNγ secretion was observed”.

Source of the values: PMC9340768 (Journal of Medicinal Chemistry, 2022).
